Source: PubChem BioAssay (several laboratories)
CHOP UPR activ: activators of apoptotic arm of unfolded protein response (CHOP); 330,000 compounds, 0.34% hits; AID 449763; activation, % at 10 µM; CHO-CHOP luciferase reporter, UPR activation, luminescence; percent of tunicamycin response over DMSO baseline;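 active = at 10 µM dose, activation of 40% or more, normalized to positive control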;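 also: 100% = tunicamycin at 10 µg/mL and 0% = DMSO alone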
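Assay system: CHO-CHOP cells, stable luciferase reporter of PERK-eIF2a-CHOP signalling / Buffer or medium: F12 plus 10% serum / Compound dosing: one dose, 10 µM in 0.5% DMSO / Times: 6 h compound treatment, 37 °C / Technique: luciferase luminescence / Read-out: % reporter activation, DMSO baseline versus tunicamycin full activation / Benchmarks: tunicamycin and DMSO controls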
Beta2AR agonist: human beta-2 adrenergic receptor agonism by FAP | P07550 | Am2.2-beta2AR cells, FAP receptor internalization, flow cytometry | response, % (concentration not given with the values) | 340,000 compounds, 0.43% hits | AID 504454;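 active = response above a set limit, near 3 SD of response in nonfluorescent compounds, cut at about 42% in these data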
Target sequence (P07550 whole entry, looked up): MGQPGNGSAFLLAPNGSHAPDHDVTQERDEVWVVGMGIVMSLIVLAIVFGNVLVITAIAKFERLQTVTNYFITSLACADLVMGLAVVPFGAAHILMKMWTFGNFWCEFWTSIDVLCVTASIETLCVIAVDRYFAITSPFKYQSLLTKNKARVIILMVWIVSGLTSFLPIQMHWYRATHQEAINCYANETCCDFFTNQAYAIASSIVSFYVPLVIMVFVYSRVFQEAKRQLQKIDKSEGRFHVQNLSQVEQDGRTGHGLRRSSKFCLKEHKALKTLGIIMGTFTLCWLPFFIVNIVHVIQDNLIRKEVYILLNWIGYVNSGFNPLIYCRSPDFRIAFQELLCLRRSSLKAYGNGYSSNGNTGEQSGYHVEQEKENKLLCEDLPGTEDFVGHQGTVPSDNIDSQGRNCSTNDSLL
XBP1 UPR activ: activators of adaptive arm of unfolded protein response (XBP1). CHO-XBP1 luciferase reporter, IRE1-XBP1 UPR activation, luminescence; percent of tunicamycin response, DMSO as zero. activation, % at 20 µM. 330,000 compounds, 0.33% hits;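 active = versus positive control, 20 µM dose yields 30% or more activation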;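 also: 100% = tunicamycin at 10 µg/mL and 0% = DMSO only wells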
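Assay system: CHO-XBP1 luciferase reporter cells; Schedule: 6 h treatment, 37 °C; Detection: glow luminescence from Steady-Glo reagent; Benchmarks: high control tunicamycin 10 µg/mL final, low control DMSO vehicle only.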
VLA-4 inh: inhibition in a human VLA-4 binding assay. P13612. VLA-4 expressing cells, ligand binding flow cytometry. inhibition, % (about 7 µM as worked out from the volumes in the protocol). 330,000 compounds, 0.2% hits. AID 2557; in the data active = inhibition above about 50%
CHOP inh: inhibitors of CHOP induction in ER stress response; CHO-K1 CHOP-promoter luciferase, tunicamycin-induced, 15-18 h; inhibition, % at 10 µM; 220,000 compounds, 3.8% hits; AID 2732;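 active = compounds that reduced the stress-induced luciferase reporter signal by more than about 70% of percent inhibition, limit read from the data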;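 also: 0% = tunicamycin plus vehicle and 100% = wells without tunicamycin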
VLA-4 allo CP: confirmation of allosteric modulators of human VLA-4 integrin; shares compounds with VLA-4 inh; U937 cells, HUTS-21 LIBS mAb binding, flow cytometry; LDV ligand present at threefold Kd; inhibition, % at 6.7 µM; 1,300 compounds, 2% hits; AID 2813; in the data active = inhibition above about 40%;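 also: 0% = ligand without compound and 100% = no ligand background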
Starred values were filed as active, the others as inactive; nt = no result given. The entries come from a sample that favours hits as a whole.

SMILES	CHOP UPR activ	Beta2AR agonist	XBP1 UPR activ	VLA-4 inh	CHOP inh	VLA-4 allo CP
c1ccc(-c2nc(-c3ccccn3)no2)cc1	-7.7	-7.8	-9.3	0.8	59.7	nt
O=C1OC(c2ccc(F)cc2)=N/C1=C\C=C/c1ccccc1	0.8	6.6	1.4	43.7	nt	2.9
CCOc1ccccc1CNC(=O)c1ccc2nc(N3CCOCC3)sc2c1	10.9	-5.0	-2.7	2.1	nt	4.4
CCC(=NNC(=O)c1cccc(S(=O)(=O)N2CCOCC2)c1)c1ccccc1	0.1	7.0	-0.4	49.7*	nt	6.1
CSc1ncccc1C(=O)NCc1nnc2ccccn12	-0.8	5.2	1.7	-12.6	nt	nt
Cn1cnnc1SCC(=O)Nc1ccc(F)cc1	-1.5	-2.2	-4.1	0.0	nt	nt
CCC1CCCN1Cn1cnc2c([nH]c3ccc(OC)cc32)c1=O (stereo unspecified)	1.3	-5.5	2.5	4.1	26.5	-13.2
c1ccc(C(c2ccccc2)c2ccn[nH]2)cc1	1.7	-2.5	1.5	-6.0	nt	nt
Cc1ccc(C(=O)OCC(=O)Nc2ccc(S(N)(=O)=O)cc2)c(O)c1	-1.1	2.4	-1.1	4.5	6.2	5.7
CCOC(=O)c1sc2nc(C)nc(SCC(=O)N(C)C3CCS(=O)(=O)C3)c2c1C (stereo unspecified)	0.5	-9.6	1.8	42.5	-1.4	-10.2
COc1cccc(CNC(=O)Cn2c(=O)oc3ccccc32)c1OC	0.4	4.8	0.8	37.6	-13.3	-4.9
CN(C(=O)c1cccc(NC(=O)Cc2ccc(NC(=O)C3CCCN(C(=O)C4CCCCC4)C3)cc2)c1)C1CC1 (stereo unspecified)	nt	-12.3	nt	nt	nt	nt
CCCCNS(=O)(=O)c1ccc2nc(-c3cccnc3)cc(C(=O)NC(C)C)c2c1	2.3	-4.6	-2.3	-0.2	4.9	nt
CC1CCc2nc(NC(=O)c3cc(C(C)(C)C)nn3C)sc2C1 (stereo unspecified)	7.9	20.6	6.2	16.4	62.9	nt
O=C(NCc1cccc(Cl)c1)c1ccc2nc(N3CCOCC3)sc2c1	5.8	1.4	-0.5	22.6	nt	-0.1
Cc1cc(NC(=O)c2ccccc2)no1	6.2	-3.4	-3.9	7.7	nt	nt
CCOC(=O)[C@H]1[C@H]2COc3ccc(OC)cc3[C@@H]2N2C(=O)c3cc(OC)c(OC)cc3NC(=O)[C@@]12C	0.6	0.2	0.2	nt	nt	nt
CC(C)c1ccc(OCCCCCN2CCOCC2)cc1	2.5	5.0	1.3	8.7	nt	nt
Cc1ccc(NC(=O)C2CCN(C(=O)c3ccc(F)cc3)CC2)nc1	1.1	-3.4	-1.8	0.8	nt	-2.1
CCCCOC(=O)/C=C/c1ccc(OC(=O)OC)c(OC(=O)OC)c1	-0.3	-0.9	-1.6	13.5	-19.7	nt
COc1cc2c(cc1OC)C(c1ccc(Br)cc1)CC(=O)N2 (stereo unspecified)	1.2	-9.5	-0.9	13.6	nt	10.0
O=C(CNS(=O)(=O)c1ccc(Br)cc1)OCc1cc(=O)n2cc(Br)ccc2n1	-1.9	nt	0.0	46.5	18.3	-15.1
COc1ccc(CNCCNC(=O)c2cccs2)cc1OC	3.7	-8.1	4.0	65.1*	10.5	-0.2
Cn1cc(C(=O)N/N=C/C=C/c2ccccc2)ccc1=O	3.5	4.4	-4.4	44.5	37.5	7.0
CC(C)C(=O)Nc1nnc(S(=O)(=O)N2CCCc3ccccc32)s1	-1.4	5.5	-1.6	51.3*	nt	2.7
SMILES	CHOP UPR activ	Beta2AR agonist	XBP1 UPR activ	VLA-4 inh	CHOP inh	VLA-4 allo CP
CCS(=O)(=O)c1ccc(N)cc1	-1.6	-7.3	-0.6	57.5*	5.1	7.3
CC(C)OC(=O)CSc1nc(N2CCOCC2)c2c(c1C#N)CC(C)(C)OC2	-0.7	0.5	-2.3	22.1	nt	nt
COc1ccc(-c2sc3cc4c(cc3c2-c2ccc3c(c2)OCCO3)OCO4)cc1	1.8	-2.5	1.0	11.4	nt	nt
Cc1ccc(S(=O)(=O)c2nc(-c3ccc(F)cc3)oc2SCC(=O)NCC2CCCO2)cc1 (stereo unspecified)	0.6	-0.6	1.0	-0.8	36.5	nt
COc1ccc(-c2sc3cc(OC)ccc3c2-c2ccc(OCCN3CCOCC3)cc2)cc1	0.1	-1.7	-0.9	nt	nt	0.0
Cc1cc(/C=N\NC(=O)c2cccs2)c(C)n1-c1ccc2ncccc2c1	5.5	15.3	0.0	93.4*	15.1	0.0
CCCCN(CCCNC(=O)c1ccc2nc(N3CCOCC3)sc2c1)Cc1ccccc1	0.7	-8.6	-0.9	-111.9	6.3	10.4
COc1ccc(/C=N/Nc2nnc(-c3ncc[nH]3)c3ccccc23)cc1	7.2	-7.6	7.2	2.1	-11.7	nt
CCCCN(CCCC)CCn1cnc2c([nH]c3ccc(OC)cc32)c1=O	1.8	1.8	-1.3	-3.8	32.6	-12.3
COC(=O)c1cc2c(ccn2-c2ccc(F)cc2)n1C(C)C	0.0	-0.2	-1.9	62.9*	2.5	10.4
CCCC[C@@H]1C=C(C(=O)O)[C@H](c2ccc3c(c2)OCO3)N1S(=O)(=O)c1ccc(C)cc1	-0.8	15.8	-0.6	6.1	nt	-3.2
Cc1ccc(NC(=O)c2ncn(CC(=O)N[C@H](CO)Cc3c[nH]c4ccccc34)n2)cc1C	1.7	0.3	1.2	nt	nt	nt
CCC1=NN(C(=O)Cc2ccc([N+](=O)[O-])cc2)C(O)(C(C)(C)C)C1 (stereo unspecified)	0.0	3.1	-1.0	57.7*	25.7	-5.8
CNc1nc(N(C)C)nc(N(C)C)n1	-0.8	7.4	-4.6	58.5*	20.2	-5.0
COc1ccc(-c2sc3cc4c(cc3c2-c2ccc(OCCN3CCCCC3)cc2)OCO4)cc1	6.9	16.6	19.7	nt	nt	0.0
CCCC[C@@H]1C=C(C(=O)O)[C@H](c2ccc(Cl)cc2)N1S(=O)(=O)c1ccc(C)cc1	1.0	3.4	2.0	38.6	nt	4.0
Cc1cc(C(=O)Nc2c(C)nn(Cc3c(Cl)cccc3Cl)c2C)no1	0.0	1.3	-0.4	2.0	6.4	nt
CSc1nc2nc(-c3ccccc3)cc(=O)n2[nH]1	1.1	0.9	-2.0	92.7*	-5.3	5.1
CN(C(=O)COC(=O)c1ccc2c(c1)OCO2)C1CCS(=O)(=O)C1 (stereo unspecified)	-2.1	4.4	7.3	93.0*	18.4	0.0
O=C(c1cc(-c2cccs2)nc2ccccc12)N1CCN(S(=O)(=O)c2cccc(F)c2)CC1	-1.4	4.8	-10.1	91.2*	18.3	0.0
COc1ccccc1-c1sc2cc3c(cc2c1-c1ccc(OCCN2CCOCC2)cc1)OCO3	1.2	4.8	1.8	nt	nt	0.0
Cc1cc(=O)oc2cc(OC(C)C(=O)NCCCN3CCCC3=O)c(Cl)cc12 (stereo unspecified)	0.2	1.2	-1.3	51.8*	nt	-3.5
CC(=O)c1ccc(S(=O)(=O)NC2CC(=O)N(c3ccc(Cl)cc3)C2)cc1 (stereo unspecified)	0.1	-5.6	-4.7	13.5	nt	nt
COc1cc(OC)cc(-c2sc3ccc(OC)cc3c2-c2ccc(OCCN3CCCCC3)cc2)c1	5.6	16.8	7.6	nt	nt	0.0
